Assay results: ChEMBL document CHEMBL1130424, “Stabilized analogs of thymopentin. 1. 4,5-Ketomethylene pseudopeptides” (J Med Chem, 1997)

Test system: CCRF-CEM
Test: Binding was measured using [3H]thymopentin was compared to the CEM cell binding assay.
Assay type: functional, Homo sapiens
Design: unit not given here
`CC(C)[C@H](NC(=O)[C@H](CC(=O)O)NC(=O)[C@@H]1CCCN1C(=O)[C@@H](N)CCCN=C(N)N)C(=O)C[C@H](Cc1ccccc1)C(=O)O` (stereo in doubt; 1b-B) gave a Binding of 2000.
Compound `CCCC[C@H](NC(=O)[C@@H](N)CCCN=C(N)N)C(=O)N[C@@H](CC(=O)O)C(=O)N[C@H](C(=O)C[C@H](Cc1ccccc1)C(=O)O)C(C)C` (stereo in doubt; 1c-A) has a Binding of 1254.
Compound `CCCC[C@H](NC(=O)[C@@H](N)CCCN=C(N)N)C(=O)N[C@@H](CC(=O)O)C(=O)N[C@H](C(=O)C[C@H](Cc1ccccc1)C(=O)O)C(C)C` (stereo in doubt; 1c-B) has a Binding of 1453.
`CC(C)[C@H](NC(=O)[C@H](CC(=O)O)NC(=O)[C@H](CCCCN)NC(=O)[C@@H](N)CCCN=C(N)N)C(=O)C[C@H](Cc1ccccc1)C(=O)O` (stereo in doubt; 1f-A) showed a Binding of 2044.
With `CCCC[C@H](NC(=O)[C@@H](N)CCCN=C(N)N)C(=O)N[C@@H](CC(=O)O)C(=O)N[C@@H](C)C(=O)C[C@H](Cc1ccccc1)C(=O)O` (stereo in doubt; 1g-A) the Binding was 1677.
`CCCC[C@H](NC(=O)[C@@H](N)CCCN=C(N)N)C(=O)N[C@@H](CC(=O)O)C(=O)N[C@@H](C)C(=O)C[C@H](Cc1ccccc1)C(=O)O` (stereo in doubt; 1g-B) showed a Binding of 1715.
`CCCC[C@H](NC(=O)[C@@H](N)CCCN=C(N)N)C(=O)N[C@@H](CC(=O)O)C(=O)N[C@H](C(=O)C[C@H](C(=O)O)C(C)C)C(C)C` (stereo in doubt; 1h-A) showed a Binding of 1600.
Compound `CCCC[C@H](NC(=O)[C@@H](N)CCCN=C(N)N)C(=O)N[C@@H](CC(=O)O)C(=O)N[C@H](C(=O)C[C@H](C(=O)O)C(C)C)C(C)C` (stereo in doubt; 1h-B) has a Binding of 1713.

Test system: CCRF-CEM
Test: Efficacy was measured as the percentage binding to CEM cells.
Assay type: functional, Homo sapiens
In short: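 CEM T-cells, subcultured in RPMI-1640 with 20% serum and stored frozen, were set at 5×10^6 cells/0.1 mL binding buffer (RPMI-1640 with bacitracin). Unlabeled competitor was added at 10^-6–10^-3 M, then [3H]thymopentin (37 Ci/mmol, 548 000 cpm). Incubation was 25 °C for 30 min, followed by two ice-cold washes and scintillation counting. Values are means of replicates at 10^-4 and 10^-3 M.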
`CC(C)[C@H](NC(=O)[C@H](CC(=O)O)NC(=O)[C@@H]1CCCN1C(=O)[C@@H](N)CCCN=C(N)N)C(=O)C[C@H](Cc1ccccc1)C(=O)O` (stereo in doubt; 1b-B) gave an Efficacy of 56.
For `CCCC[C@H](NC(=O)[C@@H](N)CCCN=C(N)N)C(=O)N[C@@H](CC(=O)O)C(=O)N[C@H](C(=O)C[C@H](Cc1ccccc1)C(=O)O)C(C)C` (stereo in doubt; 1c-A), the Efficacy was 95.
With `CCCC[C@H](NC(=O)[C@@H](N)CCCN=C(N)N)C(=O)N[C@@H](CC(=O)O)C(=O)N[C@H](C(=O)C[C@H](Cc1ccccc1)C(=O)O)C(C)C` (stereo in doubt; 1c-B) the Efficacy was 84.
Compound `CC(C)[C@H](NC(=O)[C@H](CC(=O)O)NC(=O)[C@H](CCCCN)NC(=O)[C@@H](N)CCCN=C(N)N)C(=O)C[C@H](Cc1ccccc1)C(=O)O` (stereo in doubt; 1f-A) has an Efficacy of 54.
`CCCC[C@H](NC(=O)[C@@H](N)CCCN=C(N)N)C(=O)N[C@@H](CC(=O)O)C(=O)N[C@@H](C)C(=O)C[C@H](Cc1ccccc1)C(=O)O` (stereo in doubt; 1g-A) gave an Efficacy of 73.
For `CCCC[C@H](NC(=O)[C@@H](N)CCCN=C(N)N)C(=O)N[C@@H](CC(=O)O)C(=O)N[C@@H](C)C(=O)C[C@H](Cc1ccccc1)C(=O)O` (stereo in doubt; 1g-B), the Efficacy was 71.
With `CCCC[C@H](NC(=O)[C@@H](N)CCCN=C(N)N)C(=O)N[C@@H](CC(=O)O)C(=O)N[C@H](C(=O)C[C@H](C(=O)O)C(C)C)C(C)C` (stereo in doubt; 1h-A) the Efficacy was 77.
In the case of `CCCC[C@H](NC(=O)[C@@H](N)CCCN=C(N)N)C(=O)N[C@@H](CC(=O)O)C(=O)N[C@H](C(=O)C[C@H](C(=O)O)C(C)C)C(C)C` (stereo in doubt; 1h-B), the Efficacy is reported as 71.

Test system: not listed separately
Test: Half life by HPLC methods that permitted quantitative resolution of the decrease of TP-5 and the appearance of degradation products by absorbance in heparinized mouse serum
Assay type: functional, cell-free
In short: (§1)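 Mouse serum was prepared from whole blood with heparin sodium or EDTA as anticoagulant. Compounds were incubated for variable times, and incubation was ended by TFA to 10% (v/v) final, then 1 h at 0 °C and protein removal by centrifugation. Half-life came from HPLC absorbance following disappearance of parent and appearance of degradation products.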
`CC(C)[C@H](NC(=O)[C@H](CC(=O)O)NC(=O)[C@H](CCCCN)NC(=O)[C@@H](N)CCCN=C(N)N)C(=O)C[C@H](Cc1ccccc1)C(=O)O` (stereo in doubt; 1a -A) showed a T1/2 of 2 min.

Test system: not listed separately
Test: Half life by HPLC methods that permitted quantitative resolution of the decrease of TP-5 and the appearance of degradation products by absorbance, heparinized mouse serum.
Assay type: ADME
In short: as §1
For `CCCC[C@H](NC(=O)[C@@H](N)CCCN=C(N)N)C(=O)N[C@@H](CC(=O)O)C(=O)N[C@H](C(=O)C[C@H](C(=O)O)C(C)C)C(C)C` (stereo in doubt; 1h-A), the T1/2 was 1.2 min.
In the case of `CCCC[C@H](NC(=O)[C@@H](N)CCCN=C(N)N)C(=O)N[C@@H](CC(=O)O)C(=O)N[C@H](C(=O)C[C@H](C(=O)O)C(C)C)C(C)C` (stereo in doubt; 1h-B), the T1/2 is reported as 2.6 min.

Test system: not listed separately
Test: Half life by HPLC methods that permitted quantitative resolution of the decrease of TP-5 and the appearance of degradation products by absorbance in heparinized mouse serum.
Assay type: ADME
In short: as §1
Compound `CCCC[C@H](NC(=O)[C@@H](N)CCCN=C(N)N)C(=O)N[C@@H](CC(=O)O)C(=O)N[C@H](C(=O)C[C@H](Cc1ccccc1)C(=O)O)C(C)C` (stereo in doubt; 1c-A) has a half-life of 5.5 min.

Test system: not listed separately
Test: Half life by HPLC methods that permitted quantitative resolution of the decrease of TP-5 and the appearance of degradation products by absorbance in human heparinized serum
Assay type: ADME
`CCCC[C@H](NC(=O)[C@@H](N)CCCN=C(N)N)C(=O)N[C@@H](CC(=O)O)C(=O)N[C@H](C(=O)C[C@H](Cc1ccccc1)C(=O)O)C(C)C` (stereo in doubt; 1c-A) gave a half-life of 1.9 min.

Test system: not listed separately
Test: Half life by HPLC methods that permitted quantitative resolution of the decrease of TP-5 and the appearance of degradation products by absorbance in EDTA-treated mouse serum
Assay type: ADME, organism-based
In short: as §1
Work on `CCCC[C@H](NC(=O)[C@@H](N)CCCN=C(N)N)C(=O)N[C@@H](CC(=O)O)C(=O)N[C@H](C(=O)C[C@H](Cc1ccccc1)C(=O)O)C(C)C` (stereo in doubt; 1c-A) yielded a half-life of 21.1 min.
Compound `CCCC[C@H](NC(=O)[C@@H](N)CCCN=C(N)N)C(=O)N[C@@H](CC(=O)O)C(=O)N[C@@H](C)C(=O)C[C@H](Cc1ccccc1)C(=O)O` (stereo in doubt; 1g-A) has a half-life of 20 min.

Test system: not listed separately
Test: Half life by HPLC methods that permitted quantitative resolution of the decrease of TP-5 and the appearance of degradation products by absorbance, human heparinized serum
Assay type: ADME, cell-free
For `CCCC[C@H](NC(=O)[C@@H](N)CCCN=C(N)N)C(=O)N[C@@H](CC(=O)O)C(=O)N[C@H](C(=O)C[C@H](C(=O)O)C(C)C)C(C)C` (stereo in doubt; 1h-A), the half-life was 2.4 min.
